Source: ChEMBL document CHEMBL4350961, “Discovery of Pyrrolo[3,2- d]pyrimidin-4-one Derivatives as a New Class of Potent and Cell-Active Inhibitors of P300/CBP-Associated Factor Bromodomain” (J Med Chem, 2019)
The source made the active and inactive calls. No cut-off for these calls is given here.

What was measured:
[1] = target: Bromodomain-containing protein 9 (Homo sapiens) (UniProt Q9H8M2); assay: Binding affinity to human N-terminal His-tagged BRD9 assessed as change in melting temperature at 10 uM by SYPRO orange dye-based fluorescence assay
In short: (§1)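 Thermal shift with His-tagged human bromodomain at 2 μM final in 10 mM HEPES pH 7.5, 500 mM NaCl. Compound at 10 μM final with 0.1% DMSO; SYPRO Orange at 1:1000. Equilibrated 3 min at 25 °C, then heated from 25 to 95 °C at 1 °C/min. Melting temperature shift taken from fluorescence; at least duplicate.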

[2] = target: Histone acetyltransferase p300 (Homo sapiens) (UniProt Q09472); assay: Binding affinity to human N-terminal His-tagged EP300 assessed as change in melting temperature at 10 uM by SYPRO orange dye-based fluorescence assay; in short: as §1
[3] = target: SWI/SNF-related matrix-associated actin-dependent regulator of chromatin subfamily A member 4 (Homo sapiens) (UniProt P51532); assay: Binding affinity to human partial length SMARCA4 (A1448 to S1575 residues) expressed in bacterial expression system at 1 uM by BROMOscan assay
SWI/SNF-related matrix-associated actin-dependent regulator of chromatin subfamily A member 4 (Homo sapiens), sequence (P51532 whole entry, the tested form may be a part): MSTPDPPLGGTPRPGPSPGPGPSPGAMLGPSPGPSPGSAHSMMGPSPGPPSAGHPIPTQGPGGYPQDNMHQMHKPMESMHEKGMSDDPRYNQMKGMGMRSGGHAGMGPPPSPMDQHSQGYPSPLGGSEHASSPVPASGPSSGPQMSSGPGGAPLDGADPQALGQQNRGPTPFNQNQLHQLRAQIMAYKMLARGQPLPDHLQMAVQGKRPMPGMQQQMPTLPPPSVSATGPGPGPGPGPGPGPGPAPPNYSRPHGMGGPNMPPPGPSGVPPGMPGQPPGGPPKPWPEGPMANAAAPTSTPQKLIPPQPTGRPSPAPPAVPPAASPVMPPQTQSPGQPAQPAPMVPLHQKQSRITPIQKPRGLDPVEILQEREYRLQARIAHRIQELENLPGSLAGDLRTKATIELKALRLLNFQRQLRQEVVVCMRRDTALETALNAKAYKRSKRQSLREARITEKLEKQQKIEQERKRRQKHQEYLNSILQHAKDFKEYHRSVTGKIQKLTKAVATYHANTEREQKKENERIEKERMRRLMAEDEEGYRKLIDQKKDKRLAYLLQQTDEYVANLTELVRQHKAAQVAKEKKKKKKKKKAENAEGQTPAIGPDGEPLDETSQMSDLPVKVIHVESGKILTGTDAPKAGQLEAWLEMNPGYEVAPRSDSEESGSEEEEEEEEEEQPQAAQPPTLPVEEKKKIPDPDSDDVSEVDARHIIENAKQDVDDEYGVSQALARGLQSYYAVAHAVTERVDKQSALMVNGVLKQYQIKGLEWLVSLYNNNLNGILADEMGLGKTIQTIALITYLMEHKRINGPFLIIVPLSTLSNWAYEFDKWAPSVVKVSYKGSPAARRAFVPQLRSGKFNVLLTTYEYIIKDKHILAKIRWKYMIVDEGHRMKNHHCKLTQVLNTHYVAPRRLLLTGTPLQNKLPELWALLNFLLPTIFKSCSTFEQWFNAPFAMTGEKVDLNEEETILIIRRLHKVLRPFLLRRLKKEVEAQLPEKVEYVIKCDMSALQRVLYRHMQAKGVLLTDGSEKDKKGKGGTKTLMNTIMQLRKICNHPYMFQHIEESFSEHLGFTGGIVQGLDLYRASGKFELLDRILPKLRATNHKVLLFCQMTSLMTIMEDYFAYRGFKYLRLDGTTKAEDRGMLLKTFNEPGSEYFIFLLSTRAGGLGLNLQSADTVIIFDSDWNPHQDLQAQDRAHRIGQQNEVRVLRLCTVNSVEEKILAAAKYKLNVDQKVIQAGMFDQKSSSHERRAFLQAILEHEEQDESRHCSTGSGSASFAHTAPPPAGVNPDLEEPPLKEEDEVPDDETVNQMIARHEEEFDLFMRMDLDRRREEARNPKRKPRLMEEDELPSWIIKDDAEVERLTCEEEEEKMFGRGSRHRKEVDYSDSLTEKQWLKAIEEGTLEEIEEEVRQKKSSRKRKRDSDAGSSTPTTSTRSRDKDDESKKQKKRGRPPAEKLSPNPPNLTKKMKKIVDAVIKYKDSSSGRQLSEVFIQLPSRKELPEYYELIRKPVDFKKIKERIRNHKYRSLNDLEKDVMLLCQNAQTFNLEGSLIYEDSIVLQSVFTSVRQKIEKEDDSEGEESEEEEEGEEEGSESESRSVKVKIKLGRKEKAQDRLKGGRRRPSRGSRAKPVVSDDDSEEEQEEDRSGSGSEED
In short: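 BROMOscan bromodomain cross-screen run by an outside service, compound at 1 µM against 32 recombinant bromodomains. Binding given as percent of control.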

[4] = Clearance in human liver microsomes at 1 uM in presence of NADPH by LC-MS analysis; assay type: ADME, Microsome; conditions: read-out: CLH
In short: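 Compound at 1 μM with 0.5 mg/mL human liver microsomes and 1 mM NADPH; sampled at 0, 5, 15, 30 and 45 min, stopped with acetonitrile, then centrifuged.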

[5] = species on record: Homo sapiens; assay: Inhibition of recombinant human ARAF Y301D/ Y302D mutant (273 to end residues) at 10 uM using myelin basic protein as substrate measured after 40 mins in presence of [gamma33P]ATP by scintillation counting method
[6] = target: Aurora kinase B (Homo sapiens) (UniProt Q96GD4); assay: Inhibition of recombinant full-length human AURKB at 10 uM using AKRRRLSSLRA as substrate measured after 40 mins in presence of [gamma33P]ATP by scintillation counting method
[7] = tested on: Tyrosine-protein kinase Blk (Homo sapiens), P51451 [UNDEFINED MUTATION]; assay: Inhibition of full-length recombinant human BLK M287V mutant at 10 uM using poly(Glu, Tyr) 4:1 as substrate measured after 40 mins in presence of [gamma33P]ATP by scintillation counting method
Tyrosine-protein kinase Blk (Homo sapiens), P51451 [UNDEFINED MUTATION], sequence (P51451 whole entry, looked up, stated change not applied): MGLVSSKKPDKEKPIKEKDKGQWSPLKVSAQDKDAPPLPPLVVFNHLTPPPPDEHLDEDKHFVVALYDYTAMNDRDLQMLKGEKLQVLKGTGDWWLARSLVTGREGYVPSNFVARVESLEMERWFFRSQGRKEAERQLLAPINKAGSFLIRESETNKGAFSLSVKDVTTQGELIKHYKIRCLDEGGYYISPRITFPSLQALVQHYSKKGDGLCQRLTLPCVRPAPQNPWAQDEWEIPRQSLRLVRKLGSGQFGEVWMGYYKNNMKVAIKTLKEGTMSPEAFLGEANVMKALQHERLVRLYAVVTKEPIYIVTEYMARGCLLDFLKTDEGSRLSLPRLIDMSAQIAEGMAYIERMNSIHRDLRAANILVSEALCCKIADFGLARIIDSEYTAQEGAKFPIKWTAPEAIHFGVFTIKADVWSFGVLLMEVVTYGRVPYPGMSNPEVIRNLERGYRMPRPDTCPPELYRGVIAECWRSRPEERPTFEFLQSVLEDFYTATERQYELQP
In short: (§2)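 Kinase panel of 422 kinases screened by Eurofins KinaseProfiler at a single test-compound concentration of 10 µM.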

[8] = tested on: Tyrosine-protein kinase BTK (Homo sapiens), Q06187 [R28H]; assay: Inhibition of full-length recombinant human BTK R28H mutant at 10 uM using LSNLYHQGKFLQTFCGSPLYRRR as substrate measured after 40 mins in presence of [gamma33P]ATP by scintillation counting method; in short: as §2
Tyrosine-protein kinase BTK (Homo sapiens), Q06187 [R28H], sequence (Q06187 whole entry R28H): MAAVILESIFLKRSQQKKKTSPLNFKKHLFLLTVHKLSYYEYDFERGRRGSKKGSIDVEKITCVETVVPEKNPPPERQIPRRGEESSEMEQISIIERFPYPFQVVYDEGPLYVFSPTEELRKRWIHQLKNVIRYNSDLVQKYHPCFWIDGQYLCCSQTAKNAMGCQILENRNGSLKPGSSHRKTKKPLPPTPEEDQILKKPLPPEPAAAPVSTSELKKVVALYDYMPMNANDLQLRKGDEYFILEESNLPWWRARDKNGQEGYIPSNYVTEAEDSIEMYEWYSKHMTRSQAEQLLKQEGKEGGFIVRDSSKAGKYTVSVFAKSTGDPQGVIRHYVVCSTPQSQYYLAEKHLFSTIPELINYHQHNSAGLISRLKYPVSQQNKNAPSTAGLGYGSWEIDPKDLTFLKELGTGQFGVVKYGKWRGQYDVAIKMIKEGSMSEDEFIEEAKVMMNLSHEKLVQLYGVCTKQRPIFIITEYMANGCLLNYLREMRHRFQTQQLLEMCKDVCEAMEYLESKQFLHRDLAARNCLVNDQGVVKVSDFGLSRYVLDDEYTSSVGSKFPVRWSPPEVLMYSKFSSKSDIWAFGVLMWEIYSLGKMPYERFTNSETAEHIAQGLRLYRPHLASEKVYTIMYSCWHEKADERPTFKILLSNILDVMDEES

[9] = tested on: Epidermal growth factor receptor (Homo sapiens), P00533 [L858R,T790M]; assay: Inhibition of recombinant human EGFR T790M/L858R mutant (696 to end residues) at 10 uM using GGMEDIYFEFMGGKKK as substrate measured after 40 mins in presence of [gamma33P]ATP by scintillation counting method
[10] = target: Macrophage colony-stimulating factor 1 receptor (Homo sapiens) (UniProt P07333); assay: Inhibition of recombinant human FMS (538 to end residues) at 10 uM using KKKSPGEYVNIEFG as substrate measured after 40 mins in presence of [gamma33P]ATP by scintillation counting method
Macrophage colony-stimulating factor 1 receptor (Homo sapiens), sequence (P07333 whole entry): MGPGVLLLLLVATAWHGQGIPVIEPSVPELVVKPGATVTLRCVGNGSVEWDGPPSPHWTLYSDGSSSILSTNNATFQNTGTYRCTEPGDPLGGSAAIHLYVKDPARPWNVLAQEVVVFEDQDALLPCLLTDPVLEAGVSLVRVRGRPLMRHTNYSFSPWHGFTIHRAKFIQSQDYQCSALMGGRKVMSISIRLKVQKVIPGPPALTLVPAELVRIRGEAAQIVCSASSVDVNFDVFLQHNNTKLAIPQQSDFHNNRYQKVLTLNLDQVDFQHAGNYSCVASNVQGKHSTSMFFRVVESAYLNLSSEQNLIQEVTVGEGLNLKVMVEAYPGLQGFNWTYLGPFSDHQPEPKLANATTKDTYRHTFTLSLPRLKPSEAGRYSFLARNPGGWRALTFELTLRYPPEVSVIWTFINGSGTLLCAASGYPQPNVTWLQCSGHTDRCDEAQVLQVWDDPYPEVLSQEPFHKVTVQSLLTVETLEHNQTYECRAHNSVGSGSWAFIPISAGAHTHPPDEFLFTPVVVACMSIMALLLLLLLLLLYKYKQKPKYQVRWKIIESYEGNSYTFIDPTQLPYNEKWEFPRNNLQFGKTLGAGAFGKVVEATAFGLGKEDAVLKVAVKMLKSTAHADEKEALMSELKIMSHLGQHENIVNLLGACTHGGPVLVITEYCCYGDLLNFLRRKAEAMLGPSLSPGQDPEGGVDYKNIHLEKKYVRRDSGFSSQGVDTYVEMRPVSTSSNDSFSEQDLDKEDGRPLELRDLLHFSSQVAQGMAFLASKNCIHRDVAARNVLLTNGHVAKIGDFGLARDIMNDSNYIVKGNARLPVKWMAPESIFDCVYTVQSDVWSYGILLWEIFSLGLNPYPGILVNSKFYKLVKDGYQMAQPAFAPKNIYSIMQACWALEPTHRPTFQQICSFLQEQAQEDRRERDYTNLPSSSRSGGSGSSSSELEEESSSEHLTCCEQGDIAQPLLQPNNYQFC

[11] = target: Rhodopsin kinase GRK7 (Homo sapiens) (UniProt Q8WTQ7); assay: Inhibition of recombinant full-length human GRK7 at 10 uM using casein as substrate measured after 40 mins in presence of [gamma33P]ATP by scintillation counting method
[12] = target: Serine/threonine-protein kinase/endoribonuclease IRE1 (Homo sapiens) (UniProt O75460); assay: Inhibition of recombinant human IRE1 (465 to end residues) at 10 uM using myelin basic protein as substrate measured after 40 mins in presence of [gamma33P]ATP by scintillation counting method
[13] = target: Tyrosine-protein kinase Lyn (Homo sapiens) (UniProt P07948); assay: Inhibition of recombinant full-length human Lyn at 10 uM using poly(Glu, Tyr) 4:1 as substrate measured after 40 mins in presence of [gamma33P]ATP by scintillation counting method
[14] = tested on: Hepatocyte growth factor receptor (Homo sapiens), P08581 [Y1230H]; assay: Inhibition of recombinant human MET A1209G/V1290L/Y1248H mutant (974 to end residues) at 10 uM using KKKGQEEEYVFIE as substrate measured after 40 mins in presence of [gamma33P]ATP by scintillation counting method
[15] = tested on: RAC-beta serine/threonine-protein kinase (Homo sapiens), P31751 [S474D]; assay: Inhibition of recombinant full-length human PKBbeta S474D mutant (120 to end residues) at 10 uM using GRPRTSSFAEGKK as substrate measured after 40 mins in presence of [gamma33P]ATP by scintillation counting method
RAC-beta serine/threonine-protein kinase (Homo sapiens), P31751 [S474D], sequence (P31751 whole entry S474D): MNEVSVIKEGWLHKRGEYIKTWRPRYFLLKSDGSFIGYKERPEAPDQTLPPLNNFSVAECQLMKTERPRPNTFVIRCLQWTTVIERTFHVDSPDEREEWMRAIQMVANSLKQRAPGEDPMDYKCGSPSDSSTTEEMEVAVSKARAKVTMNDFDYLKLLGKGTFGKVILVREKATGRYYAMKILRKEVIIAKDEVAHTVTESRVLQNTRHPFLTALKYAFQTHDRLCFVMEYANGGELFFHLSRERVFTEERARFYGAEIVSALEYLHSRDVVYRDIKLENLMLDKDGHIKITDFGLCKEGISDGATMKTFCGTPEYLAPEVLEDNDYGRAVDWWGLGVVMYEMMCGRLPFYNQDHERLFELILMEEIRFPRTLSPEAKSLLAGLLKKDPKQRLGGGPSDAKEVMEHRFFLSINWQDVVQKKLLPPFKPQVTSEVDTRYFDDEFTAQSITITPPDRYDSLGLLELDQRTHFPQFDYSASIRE

[16] = target: Protein kinase C theta type (Homo sapiens) (UniProt Q04759); assay: Inhibition of recombinant full-length human PKCtheta at 10 uM using histone H1as substrate measured after 40 mins in presence of [gamma33P]ATP by scintillation counting method
[17] = target: cGMP-dependent protein kinase 1 (Homo sapiens) (UniProt Q13976); assay: Inhibition of recombinant full-length human PKG1alpha at 10 uM using RRRLSFAEPG as substrate measured after 40 mins in presence of [gamma33P]ATP by scintillation counting method
cGMP-dependent protein kinase 1 (Homo sapiens), sequence (Q13976 whole entry): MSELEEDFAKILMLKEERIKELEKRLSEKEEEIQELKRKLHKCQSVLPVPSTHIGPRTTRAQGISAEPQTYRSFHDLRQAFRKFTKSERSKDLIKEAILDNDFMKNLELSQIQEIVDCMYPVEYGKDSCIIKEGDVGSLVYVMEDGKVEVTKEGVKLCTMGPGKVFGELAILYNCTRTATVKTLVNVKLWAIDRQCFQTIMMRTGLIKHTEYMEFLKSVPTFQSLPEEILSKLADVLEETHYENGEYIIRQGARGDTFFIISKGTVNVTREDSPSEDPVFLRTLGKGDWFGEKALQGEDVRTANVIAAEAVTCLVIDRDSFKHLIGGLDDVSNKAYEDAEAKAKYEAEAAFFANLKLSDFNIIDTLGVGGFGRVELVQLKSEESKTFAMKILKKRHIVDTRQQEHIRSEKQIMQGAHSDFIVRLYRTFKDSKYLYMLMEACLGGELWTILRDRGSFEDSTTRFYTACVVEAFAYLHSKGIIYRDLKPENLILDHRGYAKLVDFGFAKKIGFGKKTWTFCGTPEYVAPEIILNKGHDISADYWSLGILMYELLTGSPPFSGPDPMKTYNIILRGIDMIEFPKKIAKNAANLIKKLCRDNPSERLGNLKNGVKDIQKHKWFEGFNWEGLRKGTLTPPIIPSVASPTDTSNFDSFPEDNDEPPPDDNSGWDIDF

[18] = tested on: Proto-oncogene tyrosine-protein kinase receptor Ret (Homo sapiens), P07949 [V804L]; assay: Inhibition of human Ret V804L mutant (658 to end residues) using KKKSPGEYVNIEFG as substrate measured after 40 mins in presence of [gamma33P]ATP by scintillation counting method; in short: as §2
[19] = target: Receptor-interacting serine/threonine-protein kinase 2 (Homo sapiens) (UniProt O43353); assay: Inhibition of human RIPK2 (1 to 299 residues) using myelin basic protein as substrate measured after 120 mins in presence of [gamma33P]ATP by scintillation counting method; in short: as §2
[20] = target: Testis-specific serine/threonine-protein kinase 1 (Homo sapiens) (UniProt Q9BXA7); assay: Inhibition of recombinant full-length human TSSK1 at 10 uM using KKKVSRSGLYRSPSMPENLNRPR as substrate measured after 120 mins in presence of [gamma33P]ATP by scintillation counting method
[21] = target: Tau-tubulin kinase 2 (Homo sapiens) (UniProt Q6IQ55); assay: Inhibition of human TTBK2 (1 to 331 residues) using Casein as substrate measured after 40 mins in presence of [gamma33P]ATP by scintillation counting method
[22] = species on record: Mus musculus; assay: Inhibition of recombinant full-length mouse PI3K p110alpha/p85alpha E545K mutant at 10 uM using phosphatidylinositol-4, 5-bisphosphate as substrate measured after 40 mins by HTRF assay

CN1C[C@H](Nc2nc3cc[nH]c3c(=O)n2C)C[C@H](c2ccc3c(c2)OCCO3)C1
ΔTm [1]: 2.1 °C
ΔTm [2]: 0.1 °C
Activity [3]: inactive
CLint scaled at 1 µM [4]: 45 mL/min/kg
inhibition [5]: inactive
inhibition [6]: inactive
inhibition [7]: inactive
inhibition [8]: inactive
inhibition [9]: inactive
inhibition [10]: inactive
inhibition [11]: inactive
inhibition [12]: inactive
inhibition [13]: inactive
inhibition [14]: inactive
inhibition [15]: inactive
inhibition [16]: inactive
inhibition [17]: inactive
inhibition [18]: inactive
inhibition [19]: inactive
inhibition [20]: inactive
inhibition [21]: inactive
inhibition [22]: inactive
